Assays:
[1] = Inhibition of recombinant PKA
Summary of the method: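 Purified recombinant kinases with peptide substrates and ATP at each kinase's Km. Read-out was microfluidic mobility shift.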

[2] = target: Mitogen-activated protein kinase 14 (Homo sapiens, UniProt Q16539); test: Inhibition of recombinant p38alpha
Summary of the method: (§1)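 Purified recombinant kinases under optimized conditions with peptide substrates. ATP was set at each kinase's Km. Phosphorylation was read by microfluidic mobility-shift separation of substrate and product; IC50 determined.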

Cytochrome P450 2C9 = Cytochrome P450 2C9 (Homo sapiens, UniProt P11712); test: Inhibition of CYP2C9 using MFC as substrate; type: ADME
Chain of Cytochrome P450 2C9 (P11712 whole entry, canonical isoform): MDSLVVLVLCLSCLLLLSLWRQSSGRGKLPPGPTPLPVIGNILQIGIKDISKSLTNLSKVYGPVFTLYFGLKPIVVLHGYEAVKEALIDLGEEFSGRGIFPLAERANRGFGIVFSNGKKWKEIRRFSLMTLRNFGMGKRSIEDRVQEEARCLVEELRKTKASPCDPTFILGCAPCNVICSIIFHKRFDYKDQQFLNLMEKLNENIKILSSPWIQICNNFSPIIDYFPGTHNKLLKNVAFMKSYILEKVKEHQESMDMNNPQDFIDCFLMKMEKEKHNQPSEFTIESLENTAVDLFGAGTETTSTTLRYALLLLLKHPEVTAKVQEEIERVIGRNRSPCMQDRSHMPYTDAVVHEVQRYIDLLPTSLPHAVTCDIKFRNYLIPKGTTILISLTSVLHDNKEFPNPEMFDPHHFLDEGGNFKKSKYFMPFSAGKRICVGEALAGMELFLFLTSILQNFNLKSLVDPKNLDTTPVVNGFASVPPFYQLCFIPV
Summary of the method: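 Human CYP450 inhibition was measured with isoform-specific fluorogenic probe substrates: CEC for 1A2 and 2C19, MFC for 2C9, AMMC for 2D6. Incubation was at 37 °C with an NADPH-regenerating system in 384-well format. Metabolite was quantified by fluorescence, and IC50 was obtained by curve fitting.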

[3] = target: Tyrosine-protein kinase Lck (Homo sapiens, UniProt P06239); test: Inhibition of recombinant LCK kinase
Chain of Tyrosine-protein kinase Lck (P06239 whole entry): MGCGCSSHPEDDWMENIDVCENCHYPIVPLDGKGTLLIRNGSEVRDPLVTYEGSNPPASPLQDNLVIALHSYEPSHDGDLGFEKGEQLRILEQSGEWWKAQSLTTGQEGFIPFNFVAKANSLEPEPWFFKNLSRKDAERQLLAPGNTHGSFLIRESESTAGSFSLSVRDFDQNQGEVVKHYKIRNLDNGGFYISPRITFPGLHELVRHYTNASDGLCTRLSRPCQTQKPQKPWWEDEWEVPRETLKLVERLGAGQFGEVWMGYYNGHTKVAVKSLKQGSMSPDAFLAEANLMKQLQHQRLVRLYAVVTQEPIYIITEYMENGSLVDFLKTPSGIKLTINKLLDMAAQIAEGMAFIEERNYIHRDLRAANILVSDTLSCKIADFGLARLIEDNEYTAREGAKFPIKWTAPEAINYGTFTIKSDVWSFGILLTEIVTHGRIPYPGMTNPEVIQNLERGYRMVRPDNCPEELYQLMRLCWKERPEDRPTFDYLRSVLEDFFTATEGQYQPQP
Summary of the method: (§2)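 Purified recombinant kinases under optimized conditions, with peptide substrates and ATP at each kinase's Km. Phosphorylation was read out by microfluidic mobility shift, and IC50 values were obtained.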

Rattus norvegicus = test: Inhibition of FGFR autophosphorylation in RT112 tumor bearing po dosed nude rowett rat assessed as decrease in pMAPK concentration administered as a single dose by Western blot analysis; type: functional, organism-based
Summary of the method: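 RT112 subcutaneous xenografts in female nude Rowett rats (n = 4). Single oral gavage of the monophosphate salt at 4.25 or 8.51 mg/kg (free base equivalents) in acetic acid–acetate buffer pH 4.6/PEG300 (1:1). Tumors were collected at time points up to 24 h, frozen, homogenized and lysed. Western blots probed pFRS2(Tyr196) and pMAPK, with total FRS2, total MAPK or β-tubulin as loading controls.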

RT-112 = test: Antitumor activity against human RT112 cells xenografted in nude rowett rat assessed as tumor regression at 15 mg/kg, po qd administered for 20 days; type: functional
Summary of the method: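 Female nude Rowett rats aged 6–9 weeks were given 1×10^6 RT112 cells subcutaneously in HBSS/50% Matrigel. Treatment began at about 100 mm3 mean tumor volume (n = 8): monophosphate salt in acetate buffer pH 4.6/PEG300 (1:1) by gavage, 5 mL/kg, at 5, 10, 15 mg/kg/qd free base for 20 days. Tumors were measured by caliper (L×W×H×π/6). Readouts were T/C and % regression from start volume.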

SW780 = test: Antiproliferative activity against human SW780 cells overexpressing wild type FGFR3 after 72 hrs; type: functional, cell-based; conditions: SW780, 72 h
Summary of the method: (§3)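 Bladder cancer lines from ATCC or DSMZ were seeded in 96-well plates (RT4, RT112 at 8500 cells/well; others at 5000 cells/well) in growth medium. Compound dilutions or DMSO were added 24 h later and incubated 72 h. Cells were fixed with glutaraldehyde, stained with 0.05% methylene blue and eluted with 3% HCl, then OD650 nm was read.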

[4] = target: Vascular endothelial growth factor receptor 2 (Homo sapiens, UniProt P35968); test: Inhibition of recombinant VEGFR2; summary of the method: as §2
Chain of Vascular endothelial growth factor receptor 2 (P35968 whole entry): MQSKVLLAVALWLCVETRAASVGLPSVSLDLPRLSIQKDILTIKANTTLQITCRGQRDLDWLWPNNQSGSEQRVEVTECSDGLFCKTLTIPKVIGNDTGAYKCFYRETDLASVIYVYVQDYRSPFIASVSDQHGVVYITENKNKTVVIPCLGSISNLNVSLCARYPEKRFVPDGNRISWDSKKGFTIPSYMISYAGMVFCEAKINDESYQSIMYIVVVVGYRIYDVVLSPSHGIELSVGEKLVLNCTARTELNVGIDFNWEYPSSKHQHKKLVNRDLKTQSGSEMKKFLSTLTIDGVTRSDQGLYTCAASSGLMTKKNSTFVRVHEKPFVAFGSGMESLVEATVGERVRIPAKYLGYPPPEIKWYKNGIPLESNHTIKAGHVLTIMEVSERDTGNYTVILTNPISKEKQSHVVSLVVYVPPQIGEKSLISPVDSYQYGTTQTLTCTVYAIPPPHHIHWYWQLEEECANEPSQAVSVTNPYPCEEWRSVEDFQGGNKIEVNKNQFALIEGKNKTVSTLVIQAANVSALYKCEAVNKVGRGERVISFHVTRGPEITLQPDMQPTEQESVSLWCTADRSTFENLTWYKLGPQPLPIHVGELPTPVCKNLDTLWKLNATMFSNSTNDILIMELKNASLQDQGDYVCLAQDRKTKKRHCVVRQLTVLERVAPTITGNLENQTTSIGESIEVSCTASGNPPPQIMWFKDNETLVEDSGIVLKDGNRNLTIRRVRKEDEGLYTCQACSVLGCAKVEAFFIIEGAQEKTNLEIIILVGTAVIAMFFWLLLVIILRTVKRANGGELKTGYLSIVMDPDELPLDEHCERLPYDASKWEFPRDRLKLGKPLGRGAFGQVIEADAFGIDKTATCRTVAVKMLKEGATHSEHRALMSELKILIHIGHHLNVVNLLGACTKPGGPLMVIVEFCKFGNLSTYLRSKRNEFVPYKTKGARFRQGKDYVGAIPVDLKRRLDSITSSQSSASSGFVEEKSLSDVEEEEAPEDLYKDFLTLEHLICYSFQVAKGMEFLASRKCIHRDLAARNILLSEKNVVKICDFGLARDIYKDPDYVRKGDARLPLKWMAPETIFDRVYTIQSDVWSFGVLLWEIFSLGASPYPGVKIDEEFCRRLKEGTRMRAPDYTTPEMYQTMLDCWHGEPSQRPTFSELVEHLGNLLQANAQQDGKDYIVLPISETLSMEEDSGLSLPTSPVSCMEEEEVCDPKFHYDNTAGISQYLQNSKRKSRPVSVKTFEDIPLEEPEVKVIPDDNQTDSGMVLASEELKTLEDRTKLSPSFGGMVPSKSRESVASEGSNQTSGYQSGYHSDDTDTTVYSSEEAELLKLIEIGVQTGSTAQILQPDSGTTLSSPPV

J82 = test: Antiproliferative activity against human J82 cells after 72 hrs; type: functional, cell-based; conditions: J82, 72 h; summary of the method: as §3
[5] = Cmax in plasma of RT112/luc1 cells implanted athymic nude mouse at 20 mg/kg, po by LC/MS/MS analysis; type: ADME, organism-based; parameters: dose 20 mg/kg, route oral
Summary of the method: (§4)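 Female athymic nude mice carried subcutaneous RT112/luc1 tumors (5×10^6 cells, 50% Matrigel; about 300–400 mm3). Dosing was either 5 mg/kg iv by tail vein in NMP/PEG200 (1:9) or 20 mg/kg oral suspension in PEG300/D5W (2:1). Groups of mice (n = 4) were sacrificed at 0.083–24 h. Plasma and tumor levels were measured by LC-MS/MS (LOQ 5 ng/mL, 10 ng/g).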

Tumour [6] = test: Dose normalized AUC in tumor of RT112/luc1 cells implanted athymic nude mouse at 5 mg/kg, iv by LC/MS/MS analysis; type: ADME, organism-based, Neoplasm; parameters: dose 5 mg/kg, route intravenous; conditions: in vivo; summary of the method: as §4
Mus musculus = test: Toxicity in athymic nude mouse xenografted with human RT112 cells assessed as weight loss at 10 mg/kg, po administered for 12 days; type: organism-based, RT-112; parameters: dose 10 mg/kg, route oral; conditions: in vivo, 288 h
Summary of the method: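 Female athymic nude mice carried orthotopic RT112/luc1 bladder tumors. Starting 14 days after inoculation, they were dosed orally at 0, 10 or 30 mg/kg/qd for 12 days as a suspension in PEG300/D5W (2:1). Body weight was recorded during treatment. Data are means ± SEM; ANOVA with Dunnett's test versus vehicle.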

[7] = target: Serine/threonine-protein kinase PLK1 (Homo sapiens, UniProt P53350); test: Inhibition of recombinant PLK1; summary of the method: as §1
Chain of Serine/threonine-protein kinase PLK1 (P53350 whole entry): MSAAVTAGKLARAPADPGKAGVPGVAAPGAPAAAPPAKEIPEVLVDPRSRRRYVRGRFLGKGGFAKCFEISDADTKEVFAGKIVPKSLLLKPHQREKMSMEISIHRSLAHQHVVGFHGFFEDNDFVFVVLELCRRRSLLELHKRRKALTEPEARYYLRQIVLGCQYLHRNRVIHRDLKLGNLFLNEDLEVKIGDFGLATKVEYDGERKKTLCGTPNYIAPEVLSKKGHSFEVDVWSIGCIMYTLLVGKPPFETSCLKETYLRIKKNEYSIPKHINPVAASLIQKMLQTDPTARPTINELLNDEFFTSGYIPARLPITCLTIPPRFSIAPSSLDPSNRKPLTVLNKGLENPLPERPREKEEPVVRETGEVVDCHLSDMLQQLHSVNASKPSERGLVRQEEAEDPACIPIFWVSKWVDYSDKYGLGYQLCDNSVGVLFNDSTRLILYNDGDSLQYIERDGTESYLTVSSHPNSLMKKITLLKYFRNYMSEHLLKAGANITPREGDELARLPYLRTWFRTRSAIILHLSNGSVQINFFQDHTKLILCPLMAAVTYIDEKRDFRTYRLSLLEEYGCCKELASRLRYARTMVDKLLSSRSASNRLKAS

[8] = Tmax in Wistar rat at 10 mg/kg, po by LC-MS/MS analysis; type: ADME, organism-based; parameters: dose 10 mg/kg, route oral; conditions: in vivo
Summary of the method: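 Female Wistar rats received 5 mg/kg iv into the femoral vein in NMP/PEG200 (1:9), or the monophosphate salt orally at 10 mg/kg (free base) in acetate buffer pH 4.6/PEG300. Serial sublingual plasma samples were taken from 0.083 to 24 h.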

[9] = target: Serine/threonine-protein kinase N1 (Homo sapiens, UniProt Q16512); test: Inhibition of recombinant PKN1; summary of the method: as §1
Chain of Serine/threonine-protein kinase N1 (Q16512 whole entry): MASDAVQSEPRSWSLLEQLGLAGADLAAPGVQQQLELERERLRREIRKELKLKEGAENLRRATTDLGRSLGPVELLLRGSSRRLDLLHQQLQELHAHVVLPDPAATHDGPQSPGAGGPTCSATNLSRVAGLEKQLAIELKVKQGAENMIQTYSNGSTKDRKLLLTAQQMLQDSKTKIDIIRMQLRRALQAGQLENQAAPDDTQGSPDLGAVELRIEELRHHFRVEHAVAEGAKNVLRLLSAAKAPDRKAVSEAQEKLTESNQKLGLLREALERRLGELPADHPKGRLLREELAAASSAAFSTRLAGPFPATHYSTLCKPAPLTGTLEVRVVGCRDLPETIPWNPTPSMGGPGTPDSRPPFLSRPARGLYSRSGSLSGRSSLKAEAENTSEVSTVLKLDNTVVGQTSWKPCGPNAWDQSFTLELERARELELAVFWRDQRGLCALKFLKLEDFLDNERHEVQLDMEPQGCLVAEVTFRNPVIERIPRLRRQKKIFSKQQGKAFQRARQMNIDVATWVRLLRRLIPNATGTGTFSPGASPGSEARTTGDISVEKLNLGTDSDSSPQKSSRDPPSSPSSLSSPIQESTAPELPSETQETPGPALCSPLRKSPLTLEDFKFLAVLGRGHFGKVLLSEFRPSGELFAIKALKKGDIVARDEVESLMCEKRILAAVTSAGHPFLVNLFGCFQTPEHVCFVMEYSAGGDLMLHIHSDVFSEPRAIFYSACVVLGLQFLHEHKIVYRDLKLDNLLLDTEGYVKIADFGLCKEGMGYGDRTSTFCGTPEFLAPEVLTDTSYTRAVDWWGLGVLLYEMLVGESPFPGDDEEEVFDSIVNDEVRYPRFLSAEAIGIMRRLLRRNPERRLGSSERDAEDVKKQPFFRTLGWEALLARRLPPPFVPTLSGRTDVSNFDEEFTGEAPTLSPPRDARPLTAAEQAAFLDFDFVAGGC

[10] = Apparent terminal half life in Wistar rat at 10 mg/kg, po by LC-MS/MS analysis; type: ADME, organism-based; parameters: dose 10 mg/kg, route oral; conditions: in vivo, read-out: t1/2 lambda z (converted)
Summary of the method: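 Female Wistar rats. IV: 5 mg/kg into the femoral vein as a solution in NMP/PEG200 (1:9, v/v). Oral: monophosphate salt at 10 mg/kg (free base equivalents) as a solution in acetic acid–acetate buffer pH 4.6/PEG300. Plasma was taken by sublingual bleeding at 0.083–24 h, from staggered groups (n = 4) or one sequentially bled group. Assayed by LC-MS/MS (LOQ 10 ng/mL); noncompartmental analysis.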

Aurora kinase A = Aurora kinase A (Homo sapiens, UniProt O14965); test: Inhibition of recombinant Aurora A; summary of the method: as §2
Chain of Aurora kinase A (O14965 whole entry): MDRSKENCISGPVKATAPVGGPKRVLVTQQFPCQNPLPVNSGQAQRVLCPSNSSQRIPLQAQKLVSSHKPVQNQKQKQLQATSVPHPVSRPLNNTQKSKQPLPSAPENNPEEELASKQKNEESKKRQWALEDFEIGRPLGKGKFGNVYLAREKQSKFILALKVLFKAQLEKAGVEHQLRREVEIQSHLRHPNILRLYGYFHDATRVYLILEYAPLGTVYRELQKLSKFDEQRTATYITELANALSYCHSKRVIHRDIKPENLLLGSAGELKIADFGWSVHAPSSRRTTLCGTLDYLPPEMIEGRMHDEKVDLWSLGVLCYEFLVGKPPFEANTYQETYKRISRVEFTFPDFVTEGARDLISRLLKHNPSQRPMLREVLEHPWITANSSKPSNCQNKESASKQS

[11] = Oral bioavailability RT112/luc1 cells implanted athymic nude mouse; type: ADME, organism-based; conditions: in vivo
Summary of the method: (§5)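 Female athymic nude mice carrying subcutaneous RT112/luc1 tumors (ca. 300–400 mm3). Dosing was 5 mg/kg iv by tail vein in NMP/PEG200 (1:9) or 20 mg/kg by oral gavage as a suspension in PEG300/D5W (2:1). Groups (n = 4) were sacrificed from 0.083 to 24 h. Plasma and tumor were measured by LC-MS/MS (LOQ 5 ng/mL, 10 ng/g). Noncompartmental analysis used the linear trapezoidal AUC; F was calculated from dose-normalized AUC.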

[12] = Antiproliferative activity against human JMSU1 cells overexpressing wild type FGFR3 after 72 hrs; type: functional, cell-based; conditions: JMSU-1, 72 h; summary of the method: as §3
[13] = target: Serine/threonine-protein kinase N2 (Homo sapiens, UniProt Q16513); test: Inhibition of recombinant PKN2; summary of the method: as §1
[14] = target: Mitogen-activated protein kinase 1 (Homo sapiens, UniProt P28482); test: Inhibition of recombinant ERK2; summary of the method: as §1
Chain of Mitogen-activated protein kinase 1 (P28482 whole entry): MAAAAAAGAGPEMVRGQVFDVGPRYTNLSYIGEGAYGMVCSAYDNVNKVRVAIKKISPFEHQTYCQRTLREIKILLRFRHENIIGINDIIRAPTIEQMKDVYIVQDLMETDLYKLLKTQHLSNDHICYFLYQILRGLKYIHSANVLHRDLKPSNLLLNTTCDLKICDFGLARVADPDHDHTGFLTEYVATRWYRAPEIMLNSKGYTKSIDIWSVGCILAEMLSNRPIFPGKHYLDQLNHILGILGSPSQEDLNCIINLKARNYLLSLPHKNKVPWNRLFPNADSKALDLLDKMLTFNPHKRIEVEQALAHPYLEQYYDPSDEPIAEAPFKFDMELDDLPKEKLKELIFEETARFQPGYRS

[15] = Volume of distribution at steady state in RT112/luc1 cells implanted athymic nude mouse at 5 mg/kg, iv by LC/MS/MS; type: ADME, organism-based; parameters: dose 5 mg/kg, route intravenous; conditions: in vivo, read-out: Vdss; summary of the method: as §5
Tumour [16] = test: Cmax in tumor of RT112/luc1 cells implanted athymic nude mouse at 20 mg/kg, po by LC/MS/MS analysis; type: ADME, organism-based, Neoplasm; parameters: dose 20 mg/kg, route oral; conditions: in vivo; summary of the method: as §4

Chain of Mitogen-activated protein kinase 14 (Q16539 whole entry): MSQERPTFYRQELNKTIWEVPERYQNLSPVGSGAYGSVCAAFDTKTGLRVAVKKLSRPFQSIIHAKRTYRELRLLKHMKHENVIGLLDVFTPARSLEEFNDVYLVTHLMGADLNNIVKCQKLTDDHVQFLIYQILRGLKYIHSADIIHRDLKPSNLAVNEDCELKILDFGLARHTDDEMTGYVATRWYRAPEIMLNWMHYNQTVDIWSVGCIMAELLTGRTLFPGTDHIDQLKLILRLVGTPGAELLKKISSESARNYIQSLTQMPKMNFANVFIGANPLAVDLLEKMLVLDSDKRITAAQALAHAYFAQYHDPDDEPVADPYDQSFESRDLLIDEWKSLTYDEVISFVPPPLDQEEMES

CCN1CCN(c2ccc(Nc3cc(N(C)C(=O)Nc4c(Cl)c(OC)cc(OC)c4Cl)ncn3)cc2)CC1.O=P(O)(O)O [INFIGRATINIB PHOSPHATE]
IC50 [1]: > 10000 nM
IC50 [2]: > 10000 nM
IC50 (Cytochrome P450 2C9): > 10000 nM
IC50 [3]: 2500 nM
inhibition (Rattus norvegicus): Dose-dependent effect
Activity (RT-112): 73%
IC50 (SW780): 32 nM
IC50 [4]: 180 nM
IC50 (J82): > 3000 nM
Cmax [5]: 420 nM
AUC/dose (Tumour [6]): 4.8 nmol·h/g
Activity (Mus musculus): Non-toxic
IC50 [7]: > 10000 nM
Tmax [8]: 4 h
IC50 [9]: > 10000 nM
half-life [10]: 4.8 h
IC50 (Aurora kinase A): > 10000 nM
bioavailability [11]: 32%
IC50 [12]: 15 nM
IC50 [13]: > 10000 nM
IC50 [14]: > 10000 nM
Vd [15]: 26 L/kg
Cmax (Tumour [16]): 1.63 nmol/g
